CaV13 ICDI inh – Primary screen for inhibitors of IQ motif and Ca2+-dependent inactivation inhibitor domain binding in CACNA1D, Förster resonance energy transfer in living cells, … | HEK cells, CFP/YFP FRET ICDI-IQ, plate reader, 10 min; percent FRET-ratio fall versus neutral wells | inhibition, % at 12.3 µM | 340,000 compounds, 0.098% hits;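 active means mean replicate inhibition of at least 30% and at least 1% of replicates passing that level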;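 further: 0% = median of the neutral control wells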
FAS-TE inh – FAS thioesterase domain inhibitors, primary screen, biochemical, fluorescence intensity, uHTS; recombinant FAS-TE, OMFH fluorogenic substrate, fluorescence endpoint; inhibition, % at 15 µM; 360,000 compounds, 0.67% hits;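 active means compounds whose normalised, plate-corrected inhibition of enzyme fluorescence in the single-dose primary screen is 50% or more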;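 further: 0% = DMSO with enzyme and 100% = substrate without enzyme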
Arrestin-AP2 inh – inhibitors of beta-arrestin/AP2 binding, primary screen, biochemical, GPCR trafficking, flow cytometry. beta-arrestin 1 C-terminal peptide binding to AP2 beta2-adaptin appendage (human). 340,000 compounds, 0.31% hits. FITC-arrestin peptide / GST-AP2 beads; AP2 beta2 appendage carries R879A mutation. inhibition, % at 10 µM;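 active means inhibition above a set limit, near 3 SD of compounds lacking own fluorescence, cut at about 54% in these data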;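 further: plate controls were DMSO wells for no effect and 5 µM unlabelled arrestin peptide for full effect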
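Test system: GST-tagged AP2 beta2-adaptin appendage (R879A) on 4 µm glutathione beads; also added: fluorescein-tagged arrestin peptide at 50 nM final; timing: 12 min plus 1 h, RT; signal: flow cytometry, FL1 (488/535 nm); read-out: percent drop in bead-associated FITC signal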
ADAM10 inh – human ADAM10 inhibitors, primary screen, biochemical, QFRET, HTS; 370,000 compounds, 0.62% hits; recombinant ADAM10, EDANS/DABCYL FRET peptide cleavage, 3 h; AID 720582, 2013; Disintegrin and metalloproteinase domain-containing protein 10 (Homo sapiens), O14672; inhibition, % at 7 µM;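 active means inhibition above a per-campaign cutoff equal to the mean of compounds falling between control-based bounds plus 3 SD, cut at about 20% in these data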;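 further: 0% = DMSO wells while the 100% control is not disclosed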
Target sequence (O14672 214-748 limits assumed): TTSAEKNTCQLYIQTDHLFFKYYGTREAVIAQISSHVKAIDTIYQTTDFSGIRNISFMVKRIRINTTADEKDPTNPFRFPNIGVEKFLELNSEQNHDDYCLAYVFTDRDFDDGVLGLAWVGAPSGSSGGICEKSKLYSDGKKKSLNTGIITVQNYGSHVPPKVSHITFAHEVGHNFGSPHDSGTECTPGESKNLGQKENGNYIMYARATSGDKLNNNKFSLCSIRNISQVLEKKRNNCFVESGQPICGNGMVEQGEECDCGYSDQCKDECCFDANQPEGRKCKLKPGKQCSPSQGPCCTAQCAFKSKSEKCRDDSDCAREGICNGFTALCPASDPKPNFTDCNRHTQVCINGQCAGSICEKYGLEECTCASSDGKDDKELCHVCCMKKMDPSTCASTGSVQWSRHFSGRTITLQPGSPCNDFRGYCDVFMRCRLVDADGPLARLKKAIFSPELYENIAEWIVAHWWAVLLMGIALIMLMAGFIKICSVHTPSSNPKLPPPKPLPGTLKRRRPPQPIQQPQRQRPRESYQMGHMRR
ADAM17 inh – ADAM17 inhibitors, primary screen, biochemical, QFRET. recombinant ADAM17, EDANS/DABCYL FRET peptide cleavage. AID 720648, 2013. Disintegrin and metalloproteinase domain-containing protein 17 (Homo sapiens), P78536. inhibition, % at 6.95 µM. 370,000 compounds, 0.83% hits;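 active means inhibition above the mean of compounds lying between control limits plus 3 SD, set per campaign, cut at about 8.5% in these data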;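 further: 0% = DMSO-only wells as the low control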
NRP1-CendR mod – modulators of CendR peptide binding to NRP-1, primary screen, biochemical, fluorescence polarization, uHTS; 360,000 compounds, 0.85% hits; Neuropilin-1 (Homo sapiens), O14786; inhibition, % at 25 µM; FAM-RPARPAR peptide binding to NRP-1;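 active means inhibition or corrected inhibition above about 18%, plus a signal ratio from 0.5 to 1.5, limit read from the data, passing the limit was not always enough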
FAS-TE conf – FAS thioesterase domain inhibitors, confirmation, biochemical, fluorescence intensity, single concentration; 2,300 compounds, 45% hits; recombinant FAS-TE, OMFH fluorogenic substrate; shares compounds with FAS-TE inh; inhibition, % at 15 µM;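 active means compounds inhibiting the enzyme by at least 50% at 15 µM in any one of the replicates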;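 further: 0% = enzyme with DMSO only and 100% = wells lacking enzyme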
Starred values were filed as active, the others as inactive. Rows were chosen to be rich in hits. Some 2.9% of all compounds tested hit in one or more screens of this group.

CCC(C)(C)C1CCC(=NNS(=O)(=O)c2ccc(C)c([N+](=O)[O-])c2)CC1 (centres undefined) was read as CaV13 ICDI inh -2, FAS-TE inh 73*, Arrestin-AP2 inh 8, ADAM10 inh 1, ADAM17 inh -1, NRP1-CendR mod -7 and FAS-TE conf 58*.
Screening O=C(OCC(=O)N1CCN(c2ccccc2)CC1)c1cc(F)c(F)cc1Cl returned CaV13 ICDI inh -5, FAS-TE inh 0, ADAM10 inh 3, ADAM17 inh 0 and NRP1-CendR mod 2.
c1ccc(Nc2ccccn2)cc1 was read as FAS-TE inh -10, Arrestin-AP2 inh -1, ADAM10 inh -2, ADAM17 inh -6 and NRP1-CendR mod 9.
Cc1ccc(S(=O)(=O)Nc2ccc3c(c2)c2c(n3S(=O)(=O)c3ccc(C)cc3)CCCC2=O)cc1 was read as CaV13 ICDI inh -3, FAS-TE inh 51*, Arrestin-AP2 inh -9, ADAM10 inh 4, ADAM17 inh -3, NRP1-CendR mod 6 and FAS-TE conf 20.
CC1C(=O)N(c2ccc(S(=O)(=O)N(C)C)cc2)C1(/C=C/c1ccccc1)C(=O)NC1CCCC1 (centres undefined) was read as CaV13 ICDI inh -3, FAS-TE inh 61*, Arrestin-AP2 inh -1, ADAM10 inh 2, ADAM17 inh 3, NRP1-CendR mod -12 and FAS-TE conf 33.
For CCCOc1ccc(N2C(=O)CC(SC(=N)N3N=C(c4ccccc4)CC3c3ccccc3)C2=O)cc1 (centres undefined) the results were CaV13 ICDI inh -4, FAS-TE inh 69*, Arrestin-AP2 inh 9, ADAM10 inh -13, ADAM17 inh -6, NRP1-CendR mod -8 and FAS-TE conf 15.
`Cc1cc(C)c2c(=O)n3c(nc2c1)C(Cc1ccccc1)NC(=O)c1cc2ccccc2cc1-3` (centres undefined) gave CaV13 ICDI inh -8, FAS-TE inh 86*, ADAM10 inh -2, ADAM17 inh -1, NRP1-CendR mod -7 and FAS-TE conf 5.
CCSCc1nnc(SCC(=O)Nc2cccc(C(C)=O)c2)n1C was read as CaV13 ICDI inh 7, FAS-TE inh 1, Arrestin-AP2 inh 39, ADAM10 inh -1, ADAM17 inh -5 and NRP1-CendR mod -4.
`COc1ccc(Br)cc1C(=O)Nc1ccccc1N1CCCC1` gave CaV13 ICDI inh -4, FAS-TE inh 41, Arrestin-AP2 inh -3, ADAM10 inh 10, ADAM17 inh 1 and NRP1-CendR mod -19.
`Cc1ccc2c(Cl)cc(Cl)c(OCC(=O)Nc3cc(S(=O)(=O)N(C)C)ccc3C)c2n1` gave CaV13 ICDI inh -2, FAS-TE inh 52*, Arrestin-AP2 inh 3, ADAM10 inh 3, ADAM17 inh 0, NRP1-CendR mod 4 and FAS-TE conf 2.
`O=[N+]([O-])c1cccc(S(=O)(=O)Nc2cccc(-c3ccc(N4CCOCC4)nn3)c2)c1` gave CaV13 ICDI inh -3, FAS-TE inh 7, Arrestin-AP2 inh -2, ADAM10 inh -2, ADAM17 inh 1 and NRP1-CendR mod 21.
C[C@H](CO)N1C[C@H](C)[C@@H](CN(C)Cc2ccc(Cl)c(Cl)c2)Oc2c(NS(=O)(=O)c3ccc(F)cc3)cccc2C1=O was read as CaV13 ICDI inh -6, FAS-TE inh 54*, ADAM10 inh 10, ADAM17 inh 3, NRP1-CendR mod 7 and FAS-TE conf 58*.

From PubChem BioAssay
